Source: PubChem BioAssay
M5 PAM – potentiates acetylcholine response at human M5 receptor. P08912. CHO-K1 hM5, Fluo-8 calcium, ACh EC20 PAM; 0% = ACh EC20, 100% = ACh EC100. activation, % at 3 µM. 0.3% of 360,000 active. AID 624038;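 active means activation above the run cutoff, the mean activation of all test compounds plus 3 SD, cut at about 18% in these data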
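Assay system: CHO-K1 hM5 cells / Incubation: Fluo-8 loading 80 min at 37 °C plus 30 min room temperature / Technique: Fluo-8 calcium dye fluorescence, kinetic read / Repeats: single replicate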
CHRM4 antagonist – CHRM4 antagonism in calcium assay. inhibition, % at 3 µM. AID 624125. P08173. CHO-hM4 cells, ACh EC80, Fluo-8 calcium fluorescence. 0.73% of 360,000 active;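 active means inhibition above its plate's cutoff, the mean inhibition of sample wells plus 3 SD, cut at about 27% in these data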
Target sequence (P08173 whole entry, looked up): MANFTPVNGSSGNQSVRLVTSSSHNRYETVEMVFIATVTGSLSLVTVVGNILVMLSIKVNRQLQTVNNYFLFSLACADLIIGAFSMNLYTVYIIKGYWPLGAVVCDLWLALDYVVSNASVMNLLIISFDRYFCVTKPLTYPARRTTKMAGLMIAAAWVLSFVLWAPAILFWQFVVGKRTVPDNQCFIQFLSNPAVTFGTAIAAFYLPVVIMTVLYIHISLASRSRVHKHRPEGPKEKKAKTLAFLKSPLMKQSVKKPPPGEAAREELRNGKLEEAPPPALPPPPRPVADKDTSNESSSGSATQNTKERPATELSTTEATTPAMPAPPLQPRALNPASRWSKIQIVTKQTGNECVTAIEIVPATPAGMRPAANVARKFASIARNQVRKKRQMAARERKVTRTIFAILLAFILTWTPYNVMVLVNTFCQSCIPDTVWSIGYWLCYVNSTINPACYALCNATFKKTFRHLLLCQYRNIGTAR
CHRM4 PAM – positive allosteric modulators of human muscarinic M4 receptor; 0.4% of 360,000 active; CHO-K1 hM4/Gqi5, Fluo-8 calcium fluorescence, ACh EC20; 0% = ACh EC20, 100% = maximal ACh; P08173; activation, % at 3 µM; AID 624126;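 active means activation above its plate's cutoff, the mean activation of sample wells plus 3 SD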
CHRM4 agonist – agonists of human muscarinic M4 receptor (CHRM4); CHO-K1 hM4/Gqi5, Fluo-8 calcium fluorescence; vehicle 0%, full acetylcholine response 100%; activation, % at 3 µM; P08173; 0.14% of 360,000 active; AID 624127;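 active means activation above the run mean over all test wells plus 3 SD, cut at about 32% in these data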;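 further: peak over basal fluorescence ratio per well then scaled between controls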
M5 antag – CHRM5 antagonism in calcium assay; P08912; CHO-hM5 cells, Fluo-8 calcium fluorescence, ACh EC80; inhibition, % at 3 µM; 0.59% of 360,000 active; AID 624040;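 active means inhibition above a per-plate cutoff, the mean of that plate's test compounds plus 3 SD, cut at about 27% in these data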
M5 ag – agonists of human muscarinic M5 receptor (CHRM5); CHO-K1 hM5 cells, Fluo-8 calcium fluorescence; 0% DMSO wells, 100% maximal acetylcholine response; activation, % at 3 µM; P08912; 0.19% of 360,000 active;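 active means activation above the run's mean over test compounds plus 3 SD, cut at about 23% in these data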;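 further: signal is peak over basal fluorescence ratio across the kinetic read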
Of the large screens only hits and unclear results are named; the others gave an inactive call. Sampled rows, rich in hits. Any-hit rate of the full collection: about 1.8%.

CCN1CCN(C(=O)/C=C/c2ccc(OC)cc2)CC1	CHRM4 PAM 12
COc1ccc(NC(=O)/C(C#N)=C\c2ccc(N3CCOCC3)o2)cc1	CHRM4 agonist 37, M5 antag 39, M5 ag 120
CC1(C(=O)Nc2cccnc2)Cc2c(-c3cccc(C(F)(F)F)c3)ccnc2O1 (configuration not stated)	none
CN1CCN(C(=O)N2c3ccccc3C=Cc3ccccc32)CC1	CHRM4 antagonist 71, M5 antag 98
O=C(NCC(=O)N(c1ccccc1)C(C(=O)NC1CCCCC1)c1cccnc1)c1ccco1 (configuration not stated)	none
Cc1cccc(CCN2C(Nc3ccccc3)=NC[C@@H]2CC(C)C)c1	CHRM4 antagonist 59, CHRM4 agonist 137, M5 ag 58
CCOC(=O)c1c(N/C=C(\C#N)c2nc(-c3ccc(OC(C)=O)cc3)cs2)sc2c1CCC2	M5 PAM 23
CCN(C(=O)COC(=O)c1cc(=O)[nH]c2ccccc12)C1CCS(=O)(=O)C1 (configuration not stated)	none
COc1ccc(/C=N/OC(=O)c2ccc(Cl)cc2)c(Cl)c1OC	none
CCOCC(=O)Nc1ccccc1C(=O)O	CHRM4 PAM 26.2
Cn1c(=O)c(C(=O)NCC2CCCO2)c(O)c2ccccc21 (configuration not stated)	CHRM4 antagonist 32.6
Cc1ccc(N2C(=O)[C@@H]3[C@H](C2=O)C2c4ccccc4C=NN2[C@@H]3C(=O)c2ccc(Cl)cc2)cc1 (some centres not stated)	M5 antag 26.9
CN1C(=O)c2cccc3c(N(C)C)ccc(c23)C1=O	M5 ag 40.8
O=C(Nc1nc(-c2ccc(F)c(F)c2)cs1)c1cc([N+](=O)[O-])ccc1N1CCOCC1	none
COc1ccccc1C(CNc1ncnc2sc(C)c(C)c12)N(C)C (configuration not stated)	M5 antag 57.2
CCCCCCCCn1c2c(c(=N)c3ccccc31)CCC2	CHRM4 antagonist 58, M5 antag 48
Cc1ccc(N2C(=O)CCSC23C(=O)Nc2ccccc23)cc1 (configuration not stated)	CHRM4 antagonist 27.1
CN(C)CCCNc1cc(C(C)(C)C)nc2c(-c3ccccc3)cnn12	none
COc1ccc(CN(C)C(=O)c2cccc(Oc3ccccc3)c2)c(OC)c1OC	M5 antag 30
O=C1N=c2ccccc2=C1c1sc(NS(=O)(=O)c2ccccc2)nc1O	CHRM4 PAM 28.0
c1ccc(OCc2ccc(CCCN3CCOCC3)cc2)cc1	none
O=C(Nc1c(C(=O)N2CCC(N3CCCCC3)CC2)oc2ccccc12)c1ccc(F)cc1	none
Cc1ccccc1-c1noc(N)c1C#N	M5 PAM 25, CHRM4 PAM 43
c1cncc(CNc2ncnc3sccc23)c1	none
COc1ccc([N+](=O)[O-])cc1NC(=S)NC(NC(=O)C(c1ccccc1)c1ccccc1)C(Cl)(Cl)Cl (configuration not stated)	CHRM4 antagonist 27
COc1cccc(OC)c1OCCCc1c(C)n[nH]c1C	CHRM4 PAM 29
COc1cc2c(C#N)c(N3CCc4ccccc4C3)nc(N)c2c(N)n1	M5 PAM 37
CNC(=O)CC1C(=O)N(C)C(=S)N1NC(=O)c1ccccc1 (configuration not stated)	none
COc1cccc(NC(=O)CN(C)C(=O)c2ccc(-n3cncn3)c([N+](=O)[O-])c2)c1	none
CC1CN(C(=S)Nc2ccccc2C(F)(F)F)CC(C)O1 (configuration not stated)	none
Cc1cccc(N(C(=O)c2snc(C(N)=O)c2N)C(C(=O)NCC2CCCO2)c2ccc3ncccc3c2)c1 (configuration not stated)	none
Cc1cccc(Nc2nnc(SCC(=O)Nc3cccnc3Cl)s2)c1	none
CN(C(=O)c1ccc(NC(=O)Cc2ccc(NC(=O)C3CCN(C(=O)C4CC4)CC3)cc2)cc1)C1CCCC1	CHRM4 PAM 20.3
CCO[C@@H]1OC(C(=O)NCc2ccccc2)=C[C@H](c2csc3ccccc23)[C@H]1CCCO	CHRM4 antagonist 26.5, CHRM4 agonist 41.5
COC1OC2COC(c3ccccc3)OC2C2OC(c3ccccc3)OC12 (configuration not stated)	none
Clc1ccc(CSc2nnc(-c3ccncc3)o2)c(Cl)c1	CHRM4 PAM 32
CCOC(=O)C1=C(c2ccccc2)NC(=O)NC1c1ccc(O)c(OCC)c1 (configuration not stated)	none
